Source: ChEMBL document CHEMBL1138656, “Design, synthesis, and evaluation of sugar amino acid based inhibitors of protein prenyl transferases PFT and PGGT-1” (J Med Chem, 2004)

Columns and labels:
[1] = biological target: Geranylgeranyl transferase type I (Homo sapiens, UniProt P49354+P53609); experiment: Inhibition of [3H]GGPP incorporation by Protein Geranylgeranyl transferase type I; type: protein-complex assay
Procedure, shortened: (§1)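 Cell-free prenyltransferase assay measuring inhibition of enzyme-catalysed incorporation of tritiated prenyl donor: [3H]FPP for PFT, the corresponding tritiated geranylgeranyl donor for PGGT-1. The buffer was Tris, pH 7.4, with dithiothreitol, which removes the cysteine S-tert-butyl group. Each determination used five compound concentrations. The IC50 came from a fitted concentration–inhibition curve and is the mean of three determinations.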

[2] = biological target: Protein farnesyltransferase (Homo sapiens, UniProt P49354+P49356); experiment: Inhibition of [3H]FPP incorporation by Protein Farnesyltransferase; type: protein-complex assay; procedure, shortened: as §1

SMILES | IC50 [1] [µM] | IC50 [2] [µM]
C=C(N[C@@H](CCSC)C(=O)O)[C@H]1O[C@H](CNC(=O)[C@@H](N)CSSC(C)(C)C)CC[C@@H]1OCc1ccccc1 | 311 | ~1000
CSCC[C@H](NC(=O)[C@H]1O[C@H](CNC(=O)[C@@H](N)CSSC(C)(C)C)CC[C@@H]1OCc1ccccc1)C(=O)O | 48 | 42
CC(C)C[C@H](NC(=O)[C@H]1O[C@H](CNC(=O)[C@@H](N)CSSC(C)(C)C)CC[C@@H]1OCc1ccccc1)C(=O)O | 206 | 321
C[S+]([O-])CC[C@H](NC(=O)[C@H]1O[C@@H](CNC(=O)[C@@H](N)CSSC(C)(C)C)CC[C@@H]1OCc1ccccc1)C(=O)O (some centres undefined) | > 1000 | 2.2
CC(C)C[C@H](NC(=O)[C@H]1O[C@@H](CNC(=O)[C@@H](N)CSSC(C)(C)C)CC[C@@H]1OCc1ccccc1)C(=O)O | 14 | 57

Second part, the compound after the results:

IC50 [1] [µM] | IC50 [2] [µM] | SMILES
261 | > 1000 | C=C(N[C@@H](CC(C)C)C(=O)O)[C@H]1O[C@@H](CNC(=O)[C@@H](N)CSSC(C)(C)C)CCC1O (some centres undefined)
500 | > 1000 | C=C(N[C@@H](CCSC)C(=O)O)[C@H]1O[C@@H](CNC(=O)[C@@H](N)CSSC(C)(C)C)CC[C@@H]1OCc1ccccc1
> 1000 | 0.25 | CSCC[C@H](NC(=O)[C@H]1O[C@@H](CNC(=O)[C@@H](N)CSSC(C)(C)C)CC[C@@H]1OCc1ccccc1)C(=O)O
521 | 91 | C[S+]([O-])CC[C@H](NC(=O)[C@H]1O[C@H](CNC(=O)[C@@H](N)CSSC(C)(C)C)CC[C@@H]1OCc1ccccc1)C(=O)O (some centres undefined)
– | 0.42 | CC[C@H](C)[C@H](NC(=O)[C@@H](NC(=O)[C@@H](N)CS)C(C)C)C(=O)N[C@@H](CCSC)C(=O)O
